SENP1 inh = blocks the human SENP1 SUMO protease catalytic domain | Q9P0U3 | recombinant SENP1 catalytic domain, CyPet-SUMO1-YPet FRET cleavage | inhibition, % at 10 µM | 360,000 compounds, 0.21% hits | AID 624204;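 active means inhibition at least 30% at 10 µM, raw YFP signal under a set limit, fluorescence ratio 0.5 to 1.5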;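 further: 0% = enzyme with DMSO and 100% = no enzyme wells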
Target sequence (Q9P0U3 419-644 limits assumed): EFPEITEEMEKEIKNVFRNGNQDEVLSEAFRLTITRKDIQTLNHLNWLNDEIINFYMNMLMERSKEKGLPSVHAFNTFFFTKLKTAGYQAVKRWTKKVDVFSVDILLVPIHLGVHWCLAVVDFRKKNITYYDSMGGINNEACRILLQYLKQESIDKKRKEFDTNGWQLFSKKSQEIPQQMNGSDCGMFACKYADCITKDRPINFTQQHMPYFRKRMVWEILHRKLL
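material = recombinant human SENP1 catalytic domain, His6-tagged | quantity = 20 pM enzyme | reagent = 25 nM SUMO1 FRET substrate | compound dosing = 10 µM single point, 0.5% DMSO | timing = 50 min enzyme reaction, room temperature, light-protected | detection = FRET, CFP and YFP emission | control set = no-enzyme low, enzyme-DMSO high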
SENP8 block-1 = inhibitors of human SENP8 protease; Q96LD8; purified SENP8, Z-RLRGG-aminoluciferin cleavage, luminescence; inhibition, % at 10 µM; 330,000 compounds, 1.2% hits; AID 2540; in the data active means inhibition above about 50%
SENP7 block = inhibitors of human SENP7 protease; Q9BQF6; recombinant SENP7, Z-RLRGG-aminoluciferin luminescence, 40 min; inhibition, % at 5 µM; 330,000 compounds, 1.5% hits; AID 434973;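 active means inhibition above about 50% at the single test dose, limit read from the data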;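 further: plate controls were DMSO with enzyme for no effect and no enzyme buffer wells for full effect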
CendR NRP1 mod = modulators of CendR peptide binding to human neuropilin-1 | 360,000 compounds, 0.85% hits | O14786 | inhibition, % at 25 µM | FAM-RPARPAR peptide binding to NRP-1, fluorescence polarization | AID 602438;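 active means inhibition or corrected inhibition above about 18%, plus a signal ratio from 0.5 to 1.5, limit read from the data, passing the limit was not always enough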
SENP6 block = blocks the human protease SENP6 | inhibition, % at 10 µM | Recombinant SENP6 catalytic domain, aminoluciferin luminescence | 330,000 compounds, 1.8% hits | AID 2599 | Q9GZR1;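 active means inhibition above about 50% at the single tested dose, limit read from the data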;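 further: plate controls were DMSO wells with enzyme for no effect and DMSO wells lacking enzyme for full effect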
Target sequence (Q9GZR1 628-1112 limits assumed): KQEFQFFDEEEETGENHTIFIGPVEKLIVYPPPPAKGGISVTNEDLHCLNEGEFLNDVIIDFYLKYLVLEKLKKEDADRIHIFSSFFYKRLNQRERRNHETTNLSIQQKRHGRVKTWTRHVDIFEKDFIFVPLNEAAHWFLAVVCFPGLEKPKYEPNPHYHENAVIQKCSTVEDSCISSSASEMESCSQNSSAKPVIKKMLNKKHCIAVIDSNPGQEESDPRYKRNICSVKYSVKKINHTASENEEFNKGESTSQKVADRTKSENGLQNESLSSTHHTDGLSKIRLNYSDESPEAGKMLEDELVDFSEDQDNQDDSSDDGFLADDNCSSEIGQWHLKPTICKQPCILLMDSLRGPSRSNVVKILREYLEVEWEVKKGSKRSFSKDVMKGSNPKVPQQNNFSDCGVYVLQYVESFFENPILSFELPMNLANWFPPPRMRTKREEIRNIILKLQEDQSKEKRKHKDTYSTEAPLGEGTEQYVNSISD
SENP8 block-2 = inhibitors of human SENP8 protease. recombinant SENP8, Nedd8 substrate fluorescence. inhibition, % at 20 µM. 360,000 compounds, 0.64% hits; in the data active means inhibition mostly above about 40%, no sharp cut-off; inactive means mostly below about 27%
SENP8 confirm = human SENP8 inhibition, confirmed | inhibition, % at 12.5 µM | 6,200 compounds, 40% hits | Recombinant SENP8, Z-RLRGG-aminoluciferin luminescence, 60 min | shares compounds with SENP7 block;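 active means mean inhibition across replicates above about 50%, limit read from the data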
SENP6 conf = human SENP6 inhibition, confirmed | 6,200 compounds, 58% hits | recombinant SENP6, Z-RLRGG-aminoluciferin luminescence | AID 488915 | inhibition, % at 12.5 µM | shares compounds with SENP7 block
SENP7 confirm = confirmation of human SENP7 protease inhibitors. shares compounds with SENP7 block. recombinant SENP7, Z-RLRGG-aminoluciferin luminescence, 40 min. inhibition, % at 12.5 µM. 6,200 compounds, 69% hits. AID 488917
Casp3 SENP sel = caspase-3 inhibition (SENP selectivity assay); shares compounds with SENP7 block; purified caspase-3, Z-DEVD-aminoluciferin luminescence, 60 min; inhibition, % at 12.5 µM; 6,200 compounds, 60% hits;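 active means mean inhibition above about 50%, limit read from the data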;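 further: plate controls were enzyme with DMSO for no effect and wells without caspase-3 for full effect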
SENP luc ctr = counter-screen for SENP inhibitors: luminescence interference; shares compounds with SENP7 block; Pre-incubated SENP8/Z-RLRGG-aminoluciferin, luciferase luminescence interference; inhibition, % at 12.5 µM; 6,200 compounds, 39% hits; AID 488919;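 active means mean inhibition above about 50% when retested at one dose, limit read from the data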;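 further: plate controls were DMSO wells with completed reaction for no effect and substrate without enzyme for full effect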
Numbers without * were called inactive; i = inactive; . = no result shown. The list is not random: actives were taken first. Their share in the collection is about 3.3%.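 How the source made its calls, unless noted: active means mean inhibition above about 50% in the one-dose retest (limit read from the data); inactive means the rest.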

SMILES	SENP1 inh	SENP8 block-1	SENP7 block	CendR NRP1 mod	SENP6 block	SENP8 block-2	SENP8 confirm	SENP6 conf	SENP7 confirm	Casp3 SENP sel	SENP luc ctr
COCCCOc1cc(NCc2ccccc2)c2ncn(C(C)C)c2c1	-1.9	-8.4	4.0	-5.5	-9.3	22.0	.	.	.	.	.
O=C(Nc1ccccc1)c1ccc(-c2ccccc2Cl)o1	1.2	21.3	60.2*	3.4	65.9*	11.6	4.8	24.2	81.8*	38.1	1.3
Cc1cc(C(=O)Nc2ccccn2)cs1	1.5	48.8	70.8*	-8.5	71.9*	5.5	40.0	46.6	84.7*	85.4*	63.3*
Cc1nn2cc(-c3ccccc3)nc2s1	-2.0	76.4*	-2.9	5.9	72.2*	9.3	76.7*	81.0*	96.8*	91.3*	71.0*
COc1ccc(C(=O)c2cc3ccc(O)cc3oc2=O)cc1	-30.8	95.5*	96.7*	-10.5	99.6*	-275.4	96.3*	96.9*	102.5*	98.4*	94.9*
Cc1ccc(-c2nc(-c3ccncc3)no2)cc1C	0.5	79.4*	78.0*	0.3	84.9*	2.4	53.3*	58.4*	76.4*	65.5*	30.0
CCN(CC)S(=O)(=O)c1cccc(NC(=O)CN2C(=O)NC3(CCOc4ccccc43)C2=O)c1 (configuration not stated)	2.5	-6.8	8.5	-18.0	-9.2	11.2	.	.	.	.	.
COC(=O)[C@]12CCCCC=C1N(Cc1ccc3c(c1)OCO3)C(=O)[C@H](CC(=O)NCc1ccc(OC)c(OC)c1)C2	3.8	.	.	15.1	.	10.5	.	.	.	.	.
Nc1nonc1C(=O)NCCNS(=O)(=O)c1ccc(Br)cc1	1.4	-4.3	90.0*	13.2	-31.2	9.3	-4.1	2.3	7.9	6.2	-1.6
CC1CCC(NC(=O)CN2C(=O)C3CC=CCC3C2=O)CC1 (configuration not stated)	2.0	2.3	5.1	-0.1	-4.9	2.2	.	.	.	.	.
CCc1nnc(NC(=O)c2oc3ccccc3c2COC(C)C)s1	-3.7	-3.2	4.5	11.9	4.5	-64.1	.	.	.	.	.
Cc1cccc(NC(=O)c2ccc(F)c(S(=O)(=O)NCc3ccco3)c2)c1	-1.0	38.2	36.2	11.0	51.9*	-4.5	39.2	32.9	63.3*	43.7	51.0*
O=C(C1=C[C@@H](c2ccc(Br)cc2)C[C@@H](OCCCCO)O1)N1CCN(Cc2ccc3c(c2)OCO3)CC1	0.2	5.6	-4.5	-4.8	-17.4	13.3	.	.	.	.	.
Cc1cc(C)cc(C(=O)Nc2nc3ccccc3[nH]2)c1	-1.2	-24.2	-11.1	13.5	2.3	-2.5	.	.	.	.	.
Cc1cccc2c1cnn2C(=O)Nc1cc(F)ccc1F	0.1	42.7	4.6	0.5	61.2*	21.6	29.8	37.4	7.0	43.2	11.7
O=C(CSc1nnnn1-c1ccccc1)c1ccco1	2.6	3.5	12.6	12.6	-0.6	11.2	.	.	.	.	.
c1ccc(-c2noc(-c3ccco3)n2)nc1	0.8	42.1	72.9*	-0.2	74.0*	1.3	64.7*	67.5*	92.1*	91.8*	70.0*
NS(=O)(=O)c1cc(C(=O)OCC(=O)c2ccc3c(c2)OCCO3)ccc1Cl	1.3	-4.1	3.0	-17.0	-26.5	17.4	.	.	.	.	.
Cc1occc1C(=O)N/N=C/C(Br)=C/c1ccccc1	1.6	84.2*	88.5*	-1.9	91.6*	4.9	66.1*	91.7*	99.0*	88.4*	25.1
COCCn1c(SCC(=O)Nc2ccc(F)cc2)nc2c(c1=O)SCC2	0.5	.	.	15.1	.	9.1	.	.	.	.	.
CNc1nc(N2CCc3ccccc32)ncc1F	1.1	79.5*	4.5	3.0	86.3*	-7.7	85.0*	86.3*	98.3*	83.1*	86.7*
Cc1[nH]n(C(N)=S)c(=O)c1N=Nc1ccc(S(=O)(=O)N2CCCCCC2)cc1	3.1	49.0	26.4	10.4	72.8*	36.9	50.7*	43.4	48.5	45.2	19.7
COc1ccc(CN(C(C)=O)c2ccccc2C(=O)O)cc1	3.1	-0.7	0.3	-4.5	-18.0	8.0	.	.	.	.	.
NC(CSC(c1ccccc1)(c1ccccc1)c1ccc2c(c1)OCO2)C(=O)O (configuration not stated)	-5.4	.	.	-19.4	.	7.9	.	.	.	.	.
c1ccc(SCc2nc(-c3cccnc3)no2)cc1	-0.4	-3.3	-9.0	5.5	-4.0	-4.8	.	.	.	.	.
SMILES	SENP1 inh	SENP8 block-1	SENP7 block	CendR NRP1 mod	SENP6 block	SENP8 block-2	SENP8 confirm	SENP6 conf	SENP7 confirm	Casp3 SENP sel	SENP luc ctr
Oc1cccc(NC(=S)Nc2ccc(SC(F)F)cc2)c1	-2.0	-4.4	3.7	-14.5	9.2	17.7	.	.	.	.	.
Cc1ccc(S(=O)(=O)N2CCCCC2)cc1NC(=O)COC(=O)c1ccc(=O)[nH]c1	3.5	-10.0	-0.3	-3.6	-19.9	2.1	.	.	.	.	.
COc1ccccc1Nc1nc2cc(C)ccc2cc1C#N	-95.5	-8.6	-11.2	1.7	-4.0	-31.1	.	.	.	.	.
C=CCCC(=O)N1C[C@H]2CON(C)[C@H]2C[C@H]1c1ccc(N2CCCCC2)cc1	3.4	.	.	-65.3	.	5.7	.	.	.	.	.
Cc1nn(C(C)C(=O)Nc2ccc(Cl)cn2)c(C)c1[N+](=O)[O-] (configuration not stated)	0.7	-4.5	79.7*	-3.6	-31.3	4.7	-4.7	1.6	-2.2	-1.7	-0.9
Cc1cc(/C=C2\SC(=S)N(C)C2=O)c(C)n1-c1cccc(O)c1	-30.5	79.9*	59.9*	-135.8	90.0*	16.0	4.7	25.7	27.1	7.5	13.4
CC(=Nc1ccccc1O)c1sc2ccccc2c1O	-35.2	-3.2	13.9	81.5	33.5	-34.4	.	.	.	.	.
OCCN1CCN(c2ncnc3c2ncn3[C@H]2CN(Cc3ccc4c(c3)OCO4)C[C@@H](CO)O2)CC1	1.5	.	.	7.1	.	0.9	.	.	.	.	.
Cc1ccc(/C=C/c2nnc(-c3cccs3)o2)cc1	1.4	85.6*	-0.5	9.1	91.1*	-304.0	-5.3	43.3	67.1*	43.4	22.6
COc1ccc(CSc2nc3ccccc3[nH]2)cc1	0.8	87.7*	94.2*	0.0	96.1*	26.7	92.3*	93.7*	100.4*	92.0*	92.6*
O=C(Nc1ccc(N2CCCCCC2)cc1)c1ccc[nH]1	-1.1	56.1*	32.6	6.2	66.1*	-5.4	11.1	9.1	-1.8	-1.0	35.4

Assay outcomes (PubChem BioAssay)
